# Measurements: ChEMBL document CHEMBL1133252 (Bioorg Med Chem Lett, 2000)
# Experiments:
# ADDP cell line = assay: Inhibitory activity against ovarian tumor cell line ADDP after 72 hr continuous exposure to compound; format: functional, cell-based; conditions: Homo sapiens
# Summary of the method: (§1)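 Log-phase cells were plated in triplicate at 2500–3500 cells/well, and the compound was added 24 h later for 72 h continuous exposure. […] Media: A2780/143B DMEM+5% FBS; HT29 DMEM+10% FBS; HCT116 RPMI+10% FBS; ADDP (cisplatin-resistant A2780) RPMI+5% FBS.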
# HCT-116 = assay: Inhibitory activity against colon tumor cell line HCT116 after 72 hr continuous exposure to compound; format: functional, cell-based; conditions: Homo sapiens, HCT-116, 72 h; summary of the method: as §1
# A2780 = assay: Inhibitory activity against ovarian tumor cell line A2780 after 72 hr continuous exposure to compound; format: functional, cell-based; conditions: Homo sapiens, A2780, 72 h; summary of the method: as §1
# 143B = assay: Inhibitory activity against tumor osteosarcoma cell line 143B after 72 hr continuous exposure to compound; format: functional, cell-based; conditions: Homo sapiens; summary of the method: as §1
# HT-29 = assay: Inhibitory activity against colon tumor cell line HT-29 after 72 hr continuous exposure to compound; format: functional, cell-based; conditions: Homo sapiens, HT-29, 72 h; summary of the method: as §1
# [1] = target: Serine/threonine-protein phosphatase 2A catalytic subunit alpha isoform (Homo sapiens) (UniProt P67775); assay: The compound was tested for the selectivity against protein phosphatases 2A
# Chain of Serine/threonine-protein phosphatase 2A catalytic subunit alpha isoform (Homo sapiens) (P67775 whole entry, canonical isoform): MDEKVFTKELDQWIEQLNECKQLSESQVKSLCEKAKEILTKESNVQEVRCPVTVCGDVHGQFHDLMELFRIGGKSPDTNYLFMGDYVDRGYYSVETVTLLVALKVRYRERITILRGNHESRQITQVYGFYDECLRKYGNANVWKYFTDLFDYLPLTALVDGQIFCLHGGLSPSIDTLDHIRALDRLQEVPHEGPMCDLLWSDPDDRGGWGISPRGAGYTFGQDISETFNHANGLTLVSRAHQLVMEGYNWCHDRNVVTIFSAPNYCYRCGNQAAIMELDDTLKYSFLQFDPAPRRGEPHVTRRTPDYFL
# [2] = target: Serine/threonine-protein phosphatase 2A catalytic subunit (Gallus gallus); assay: Inhibitory activity against partially purified (chicken skeletal muscle) Protein phosphatase 2A
# DNA topoisomerase 2 = target: T1, DNA topoisomerase 2 (Drosophila melanogaster, UniProt P15348); assay: Inhibition of topoisomerase IIin vitro through a novel, non-DNA-strandcleaving mechanism
# T1 sequence (P15348 whole entry): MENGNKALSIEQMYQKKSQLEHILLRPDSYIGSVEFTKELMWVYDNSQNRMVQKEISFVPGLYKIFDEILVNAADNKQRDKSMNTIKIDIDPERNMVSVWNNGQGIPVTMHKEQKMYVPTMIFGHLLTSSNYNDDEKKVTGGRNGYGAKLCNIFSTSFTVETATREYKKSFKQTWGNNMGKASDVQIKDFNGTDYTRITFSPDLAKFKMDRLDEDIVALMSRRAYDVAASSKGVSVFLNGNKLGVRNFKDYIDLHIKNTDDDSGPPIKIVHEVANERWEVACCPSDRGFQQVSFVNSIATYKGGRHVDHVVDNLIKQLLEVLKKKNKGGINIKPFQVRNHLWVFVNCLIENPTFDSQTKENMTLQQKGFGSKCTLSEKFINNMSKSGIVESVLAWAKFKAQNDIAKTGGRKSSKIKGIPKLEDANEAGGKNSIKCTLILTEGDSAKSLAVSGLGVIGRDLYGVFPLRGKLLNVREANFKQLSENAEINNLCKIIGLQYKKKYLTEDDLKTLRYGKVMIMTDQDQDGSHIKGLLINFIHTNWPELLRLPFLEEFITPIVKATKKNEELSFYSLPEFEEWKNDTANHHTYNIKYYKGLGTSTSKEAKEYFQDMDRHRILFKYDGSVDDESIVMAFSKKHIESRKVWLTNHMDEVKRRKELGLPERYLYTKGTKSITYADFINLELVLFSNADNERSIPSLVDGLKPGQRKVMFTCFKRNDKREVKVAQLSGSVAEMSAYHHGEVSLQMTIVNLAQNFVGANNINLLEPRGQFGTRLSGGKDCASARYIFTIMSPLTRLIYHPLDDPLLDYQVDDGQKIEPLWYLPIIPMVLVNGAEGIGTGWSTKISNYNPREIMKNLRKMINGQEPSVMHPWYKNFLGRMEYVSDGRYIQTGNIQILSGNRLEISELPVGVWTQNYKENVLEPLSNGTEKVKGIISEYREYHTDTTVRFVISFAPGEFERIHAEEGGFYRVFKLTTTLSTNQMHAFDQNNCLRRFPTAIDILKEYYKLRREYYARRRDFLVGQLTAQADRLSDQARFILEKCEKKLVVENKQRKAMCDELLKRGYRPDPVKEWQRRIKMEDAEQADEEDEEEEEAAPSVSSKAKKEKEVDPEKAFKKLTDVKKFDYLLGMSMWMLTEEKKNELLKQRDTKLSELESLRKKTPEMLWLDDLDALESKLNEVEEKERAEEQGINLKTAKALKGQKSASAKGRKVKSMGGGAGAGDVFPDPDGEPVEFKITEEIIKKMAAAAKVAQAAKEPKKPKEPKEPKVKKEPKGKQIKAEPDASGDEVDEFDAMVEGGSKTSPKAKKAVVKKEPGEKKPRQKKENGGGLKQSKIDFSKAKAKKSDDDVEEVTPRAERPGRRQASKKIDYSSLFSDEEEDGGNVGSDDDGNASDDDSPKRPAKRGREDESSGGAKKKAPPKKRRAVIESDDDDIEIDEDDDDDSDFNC
# L1210 = assay: Inhibitory activity against L1210 leukemia cells; format: functional, cell-based; conditions: Mus musculus
SMILES,IC50 (ADDP cell line),IC50 (HCT-116),IC50 (A2780),IC50 (143B),IC50 (HT-29),Selectivity [1],IC50 [2],IC50 (DNA topoisomerase 2),IC50 (L1210)
C[C@@]12C(=O)OC(=O)[C@]1(C)[C@H]1CC[C@@H]2O1 [CANTHARIDIN],11 µM,9 µM,10 µM,10 µM,6.4 µM,–,–,–,–
"CCOC(=O)C1C(C(=O)O)[C@@H]2CC[C@H]1O2 (single isomer, unassigned)",330 µM,266 µM,185 µM,437 µM,243 µM,6.6,0.45 µM,–,–
COC1OC(=O)[C@H]2[C@@H]1[C@@H]1CC[C@H]2O1 (some centres undefined),323 µM,143 µM,538 µM,> 1000 µM,28 µM,–,> 1000 µM,–,–
"COC(=O)C1C(C(=O)O)[C@@H]2CC[C@H]1O2 (single isomer, unassigned)",180 µM,76 µM,100 µM,118 µM,105 µM,–,–,–,–
"CCCOC(=O)C1C(C(=O)O)[C@@H]2CC[C@H]1O2 (single isomer, unassigned)",315 µM,75 µM,–,–,15 µM,–,–,–,–
O=C1OC(=O)[C@H]2[C@@H]1[C@@H]1CC[C@H]2O1,47 µM,24 µM,50 µM,43 µM,33 µM,–,–,–,–
C[C@@](O)(/C=C/[C@H]1CC=CC(=O)O1)[C@@H](C[C@@H](O)\C=C/C=C\C=C\CO)OP(=O)(O)O [FOSTRIECIN],–,–,–,–,–,–,0.0034 µM,40 µM,0.46 µM
CCCOC1OC(=O)[C@H]2[C@@H]1[C@@H]1CC[C@H]2O1 (some centres undefined),535 µM,195 µM,375 µM,> 1000 µM,41 µM,–,–,–,–
CCOC1OC(=O)[C@H]2[C@@H]1[C@@H]1CC[C@H]2O1 (some centres undefined),107 µM,80 µM,100 µM,103 µM,26 µM,–,–,–,–
